Source: PubChem
CHRM4 agonist: agonists of human muscarinic M4 receptor (CHRM4) | activation, % at 3 µM | P08173 | actives 0.14% (n = 360,000) | CHO-K1 hM4/Gqi5, Fluo-8 calcium fluorescence; vehicle 0%, full acetylcholine response 100% | AID 624127;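 active = activation above the run mean over all test wells plus 3 SD, cut at about 32% in these data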;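 note: peak over basal fluorescence ratio per well then scaled between controls; 0% = DMSO wells and 100% = acetylcholine at EC100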
Target sequence (P08173 whole entry, looked up): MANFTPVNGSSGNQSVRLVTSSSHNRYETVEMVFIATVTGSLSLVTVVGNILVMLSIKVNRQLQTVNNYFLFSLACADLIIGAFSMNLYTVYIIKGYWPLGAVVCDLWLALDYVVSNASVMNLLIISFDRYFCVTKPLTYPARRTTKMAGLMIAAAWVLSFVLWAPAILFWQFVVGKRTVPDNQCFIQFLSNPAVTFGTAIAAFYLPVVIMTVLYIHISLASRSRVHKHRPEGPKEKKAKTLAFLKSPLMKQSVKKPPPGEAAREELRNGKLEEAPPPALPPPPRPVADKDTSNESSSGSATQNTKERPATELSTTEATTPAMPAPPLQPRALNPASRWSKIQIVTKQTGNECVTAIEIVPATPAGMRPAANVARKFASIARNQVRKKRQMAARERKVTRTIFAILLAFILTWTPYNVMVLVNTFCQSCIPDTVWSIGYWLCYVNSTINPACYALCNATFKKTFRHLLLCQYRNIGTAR
CHRM5 agonist: CHRM5 agonism in calcium assay | actives 0.19% (n = 360,000) | P08912 | AID 624037 | CHO-K1 hM5 cells, Fluo-8 calcium fluorescence; 0% DMSO wells, 100% maximal acetylcholine response | activation, % at 3 µM;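 active = activation above the run's mean over test compounds plus 3 SD, cut at about 23% in these data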;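 note: signal is peak over basal fluorescence ratio across the kinetic read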
CHRM4 PAM: potentiates acetylcholine response at human M4 receptor; P08173; CHO-K1 hM4/Gqi5, Fluo-8 calcium fluorescence, ACh EC20; 0% = ACh EC20, 100% = maximal ACh; activation, % at 3 µM; actives 0.4% (n = 360,000);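 active = activation above its plate's cutoff, the mean activation of sample wells plus 3 SD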
CHRM4 antagonist: blocks acetylcholine activation of human M4 receptor. inhibition, % at 3 µM. actives 0.73% (n = 360,000). CHO-hM4 cells, ACh EC80, Fluo-8 calcium fluorescence. AID 624125. P08173;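 active = inhibition above its plate's cutoff, the mean inhibition of sample wells plus 3 SD, cut at about 27% in these data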;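 note: 0% = acetylcholine EC80 with DMSO and 100% = DMSO without agonist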
CHRM5 antagonist: CHRM5 antagonism in calcium assay | actives 0.59% (n = 360,000) | inhibition, % at 3 µM | CHO-hM5 cells, Fluo-8 calcium fluorescence, ACh EC80 | P08912;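 active = inhibition above a per-plate cutoff, the mean of that plate's test compounds plus 3 SD, cut at about 27% in these data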;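 note: 0% = acetylcholine EC80 with DMSO and 100% = DMSO without agonist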
CHRM5 PAM: positive allosteric modulators of human muscarinic M5 receptor; P08912; CHO-K1 hM5, Fluo-8 calcium, ACh EC20 PAM; 0% = ACh EC20, 100% = ACh EC100; activation, % at 3 µM; actives 0.3% (n = 360,000); AID 624038;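 active = activation above the run cutoff, the mean activation of all test compounds plus 3 SD, cut at about 18% in these data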
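System: CHO-K1 hM5 cells. Reagent: acetylcholine, EC20 level. Compound dosing: single dose, 3 µM nominal final test concentration. Timing: Post-acetylcholine fluorescence recording 140 s. Detection: Fluo-8 calcium fluorescence. Read-out: % activation, ACh-normalized. Benchmarks: ACh EC20 and EC100 wells. Repeats: singlicate, one well per test compound.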
An asterisk follows results filed as active. Compounds with a hit are over-represented: about 1.8% of the library has one in this group of screens.

SMILES	CHRM4 agonist	CHRM5 agonist	CHRM4 PAM	CHRM4 antagonist	CHRM5 antagonist	CHRM5 PAM
CN(C)CCCN1c2ccccc2Sc2ccccc21	6.9	0.5	-17.1	51.5*	90.3*	-19.6
Cc1nc2nc(-c3ccccc3)cn2nc1C	1.1	1.5	18.4*	-17.0	-9.2	-0.5
Cc1[nH]c2ccccc2c1C(=O)c1cc(Cc2ccccc2)sc1N	3.2	2.2	4.7	4.4	5.8	1.8
CN(C)c1ccc(C=NN2C(=O)CSC2=S)c(Cl)c1	5.4	25.8*	-3.9	1.4	24.1	-11.4
C[C@H](CO)N1C[C@H](C)[C@@H](CN(C)Cc2ccc(Cl)c(Cl)c2)Oc2c(NC(=O)Cc3ccccc3)cccc2C1=O	20.6	-3.1	-7.6	31.2*	7.5	-28.2
COc1ccc([N+](=O)[O-])cc1NC1CCN(C(=O)c2cccs2)CC1	3.3	-0.3	17.7*	-2.5	3.4	4.7
O=C(CO/N=C1\CCCc2nonc21)Nc1ccccc1Cl	2.1	-0.9	16.2	26.8*	2.3	-0.2
O=C(c1ccc(Cl)cc1)C1CCCN(Cc2ccc(Oc3ncccn3)cc2)C1 (centres undefined)	6.6	-18.0	-44.6	43.8*	26.2	-31.4
O=C(NCCCN1CCC(Cc2ccccc2)CC1)c1ccc(CS(=O)c2ccccc2Cl)o1 (centres undefined)	6.7	-2.4	-13.7	28.4*	22.6	-18.8
CCCCCCCc1nc2sc3c(c2c(=O)n1N)CC(C)(C)OC3	0.5	-2.0	7.1	6.9	15.4	-1.0
C(=C\c1ccccc1)/CN1CCN(C(c2nnnn2C2CCCCC2)C2CC2)CC1 (centres undefined)	1.0	-7.1	-3.5	-4.9	4.9	-13.7
CCOC(=O)c1sc(=S)n(-c2ccccc2)c1C	6.1	-8.2	-6.3	1.6	15.8	-13.4
CC1(c2ccc(OC(F)F)cc2)NC(=O)N(CC(=O)Nc2cccnc2Cl)C1=O (centres undefined)	27.6	43.3*	-6.0	7.9	8.3	-11.6
COc1cc(NC(=O)c2cc(Cl)nnc2Cl)cc(OC)c1OC	1.0	0.3	-2.5	0.0	-0.2	0.1
c1ccc(CN2CCN(C(c3ccccc3)c3ccccc3)CC2)cc1	-2.2	-16.7	-15.1	12.1	8.6	-25.8
C[N+]1(CC2COC3(CCCCC3)O2)CCCC1 (centres undefined)	-0.4	-7.5	-10.2	4.4	7.6	-5.0
O=C(CN1CCCCC1)N1c2ccccc2CCc2ccccc21	0.8	-6.5	-22.4	76.6*	49.3*	-17.7
CCN(CC)CCN1C(=O)C(=O)/C(=C(/O)c2c(C)[nH]c(C(=O)OC)c2C)C1c1ccccc1 (centres undefined)	0.9	-2.0	29.5*	1.3	4.1	2.5
CC1(C)N=C(N)N=C(N)N1c1ccccc1	0.6	-6.4	6.6	-4.4	-1.2	2.6
Cc1ccc(C)c(OCCNc2ncccc2[N+](=O)[O-])c1	-1.4	-0.9	-8.4	7.9	6.6	-5.5
Cc1nn(-c2nc3ccccc3s2)c(C)c1Oc1ccccc1O	37.5*	3.3	-30.4	32.3*	-0.2	-7.8
CCOC(=O)C1(Cc2ccccc2)CCN(Cc2cn(CC(=O)OC)c3ccccc23)CC1	4.1	-5.1	19.8*	-12.1	-0.9	3.1
COc1ccccc1CNc1nc(NCc2ccccc2OC)c2sccc2n1	12.4	3.2	-9.7	10.5	25.4	-13.9
O=C(O)c1ccc(N/N=C/c2cccc(C(F)(F)F)c2)cc1	0.2	-1.6	-4.4	6.0	28.6*	-5.2
O=C(c1ccc(-c2cc(Cl)ccc2Cl)o1)N1CCOCC1	0.6	2.5	10.1	-0.7	-8.7	19.2*
SMILES	CHRM4 agonist	CHRM5 agonist	CHRM4 PAM	CHRM4 antagonist	CHRM5 antagonist	CHRM5 PAM
COc1ccc(/C=C/C(=O)OCC(=O)NC(C)CCc2ccccc2)cc1 (centres undefined)	4.9	-2.9	0.8	-1.7	25.8	-11.5
COc1cccc(NC(=O)CN2C(=O)C(c3ccc(C)cc3)=NC23CCCCCC3)c1	-0.6	0.1	0.0	5.1	7.5	-5.6
CSc1ccc(/C=N/NC(=O)CN2CCN(Cc3ccccc3)CC2)cc1	-0.1	-3.1	-14.9	23.6	1.1	2.8
CCCCN(C(=O)C(C)N1C(=O)c2ccccc2C1=O)c1c(N)n(CCCC)c(=O)[nH]c1=O (centres undefined)	-0.1	0.7	6.8	4.3	4.2	-2.7
Cc1cc2nc(-c3ccccc3)c(Cc3cccc(Cl)c3)n2c(C)c1Br	-0.6	2.1	2.4	2.6	-1.9	2.8
COc1cccc(NC(=S)NNC(=O)c2c([N+](=O)[O-])c(C)nn2C)c1	1.2	3.0	33.9*	4.0	-10.3	2.6
O=C1C(=O)c2cccnc2-c2ncccc21	5.4	10.3	2.5	18.6	21.7	4.5
Cc1cc(NC(=O)COc2ccc(F)c(Cl)c2)no1	2.4	-2.4	19.3*	-9.3	-0.1	-2.2
COc1cc(C(=S)N2CCOCC2)cc(OC)c1OC(=O)c1ccccc1Cl	2.5	-2.4	3.7	-13.9	3.6	-3.5
CC1=C(C(=O)N2CCOCC2)CC(CC(=O)NCCc2ccccn2)C(=O)N1CCCN1CCCC1=O (centres undefined)	0.8	2.1	0.1	-9.6	4.1	-7.9
O=C(Nc1cccc(C(=O)O)c1)/C(=C\c1ccccc1Cl)NC(=O)c1ccco1	2.7	-2.9	21.0*	-0.4	-3.0	2.2
CC1CCN(S(=O)(=O)c2ccc(C(=O)OC(C)C(=O)N(C)C3CCCCC3)cc2)CC1 (centres undefined)	0.9	0.6	-0.7	-0.8	1.1	1.7
Cc1nnc2ccc(Oc3ccc(-c4ccccc4)cc3)nn12	10.0	1.3	-18.7	17.6	33.7*	-14.6
CNC[C@@H]1OCc2cnnn2CCCC(=O)N([C@H](C)CO)C[C@H]1C	0.9	1.6	3.2	-7.1	1.8	2.7
CC1CCCC(NC(=O)COC(=O)c2ccc(Br)o2)C1C (centres undefined)	1.6	-1.3	22.3*	-3.1	14.9	3.6
O=S(=O)(c1ccc(F)cc1)N1CCN(C(=S)NC2CC2)CC1	1.6	0.5	6.7	-14.0	0.0	-4.1
